Source: PubChem BioAssay (Johns Hopkins Ion Channel Center)
This is a sample that favours compounds with a hit; in the whole collection about 3.7% have one here.
Kir21 block = Kir2.1 (mouse) channel inhibition. P35561. HEK293-Kir2.1, FluxOR thallium flux fluorescence; stronger effect = lower value. B-score at 10 µM. 0.85% of 310,000 active;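 active = fluorescence ratio B-score at or below minus 3 SD of library scores, with starting-brightness B-score within 2 SD, cut at about -4.2 in these data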;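 note: channel flux triggered by added potassium and thallium sulfate stimulus; B-score of peak minus minimum fluorescence over baseline after thallium stimulus; more negative B-score means stronger Kir2.1 block with less thallium influx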
KCNQ1 inh = human KCNQ1 channel inhibition; P51787; CHO-K1 KCNQ1, FluxOR thallium flux fluorescence; stronger effect = higher value; B-score at 10 µM; 1.3% of 310,000 active;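 active = compounds whose thallium flux B-score, printed positive for inhibition, exceeds three library SD while starting fluorescence stays within three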;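 note: channel opened by potassium depolarization with thallium stimulus after 20 min compound exposure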
KCNK3 block = human KCNK3 channel inhibition, primary screen; O14649; CHO-KCNK3 thallium flux, FluxOR fluorescence; stronger effect = lower value; B-score at 10 µM; 0.84% of 340,000 active; AID 602410;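 active = B-score under library mean minus 4 SD, starting fluorescence ratio at most library mean plus 5 SD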;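 note: more negative B-score means stronger inhibition of thallium flux through KCNK3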
KCNK9 block = human KCNK9 channel inhibition; Q9NPC2; HEK293 KCNK9, FluxOR thallium flux fluorescence; stronger effect = lower value; B-score at 10 µM; 1.2% of 310,000 active;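 active = ratio B-score over 3 SD below the library mean, with starting fluorescence within 5 SD of its mean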;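 note: negative B-score means less thallium flux so channel inhibition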
Target sequence (Q9NPC2 whole entry, looked up): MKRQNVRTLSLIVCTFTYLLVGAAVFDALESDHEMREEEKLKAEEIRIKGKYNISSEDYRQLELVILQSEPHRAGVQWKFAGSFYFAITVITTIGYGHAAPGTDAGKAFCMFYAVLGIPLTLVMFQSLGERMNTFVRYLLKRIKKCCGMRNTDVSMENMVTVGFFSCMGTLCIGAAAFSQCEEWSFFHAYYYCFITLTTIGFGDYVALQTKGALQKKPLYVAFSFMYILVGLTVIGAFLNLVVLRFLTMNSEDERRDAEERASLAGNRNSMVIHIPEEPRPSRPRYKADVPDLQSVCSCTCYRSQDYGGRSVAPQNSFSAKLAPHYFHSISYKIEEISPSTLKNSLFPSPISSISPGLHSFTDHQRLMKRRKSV
KCNQ1 pot = human KCNQ1 channel potentiation or activation; CHO-K1 KCNQ1, thallium flux FluxOR fluorescence; stronger effect = higher value; B-score at 10 µM; 0.35% of 310,000 active; AID 2648;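 active = fluorescence ratio B-score, a plate-corrected score, at least three library SD, with initial intensity B-score within 5 SD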
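Assay system: stable KCNQ1 CHO-K1 line; medium: assay buffer, equal DMSO in all wells; timing: 90 min dye loading and 20 min compound exposure, both at room temperature; technique: kinetic FluxOR thallium fluorescence, 10-s 1-Hz baseline, 110-s post-stimulus read; read-out basis: B score of baseline-normalized fluorescence ratio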
hERG rescue = hERG (human) protection from proarrhythmic block; Q12809; CHO-hERG, FluxOR thallium flux, dofetilide IC70 present; activation (rescue from dofetilide block), less the hit threshold, % at 10 µM; 0.51% of 310,000 active; AID 1511;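 active = activation above the mean of controls blocked by dofetilide plus 5 SD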;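 note: thallium influx through hERG after potassium depolarization seen as dye fluorescence rise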
KCNQ1 block val = confirmation of human KCNQ1 potassium channel inhibitors; shares compounds with KCNQ1 inh; KCNQ1 cell line, FluxOR thallium flux fluorescence; inhibition, % at 10 µM; 93% of 1,600 active; AID 588353;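 active = primary screen active, with duplicate mean exceeding buffer control mean plus 3 SD of buffer wells, cut at about 28% in these data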;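 note: 0% = buffer control ratio and 100% = XE991 inhibitor control ratio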
CHO Tl flux = activity in parental CHO cells lacking KCNQ1; fluorescence ratio (Tl flux) at 10 µM; shares compounds with KCNQ1 inh; parental CHO-K1, FluxOR thallium flux fluorescence ratio; stronger effect = lower value; zero means no signal rise above baseline; 21% of 1,600 active; AID 588366;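 active = mean of duplicate thallium-flux fluorescence ratios in parental host cells more than 5 SD below the buffer control mean, cut at about 0.38 in these data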;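 note: ratio is peak minus minimum fluorescence divided by baseline fluorescence; actives read low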
KCNQ1 APC inh = blocks human KCNQ1 current in automated patch clamp. shares compounds with KCNQ1 inh. KCNQ1-CHO cells. calls only at 10 µM. 20% of 490 active;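 active = KCNQ1 current drop exceeding 3 SD of negative control wells, seen in both duplicate runs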;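 note: steady state current during a 2 s step from -80 to +40 mV; negative values mean current inhibition and positive values mean potentiation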
KCNQ2 inh = rat KCNQ2 inhibition in KCNQ1 inhibitor specificity screen. AID 651746. inhibition, % at 10 µM. KCNQ2 cells, FluxOR thallium flux fluorescence. shares compounds with KCNQ1 inh. 71% of 1,600 active;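 active = mean percent inhibition of the KCNQ2 thallium signal more than 5 SD above the buffer-only control wells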;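 note: KCNQ2 expressed in CHO cells; 0% = buffer control wells and 100% = XE-991 inhibitor control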
KCNQ1 KCNE1 spec = selectivity of KCNQ1 inhibitors: inhibition of human KCNQ1/KCNE1 channel; inhibition, % at 10 µM; KCNQ1/KCNE1 cells, FluxOR thallium flux fluorescence; 77% of 1,600 active; shares compounds with KCNQ1 inh;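 active = mean percent inhibition of duplicate wells above the buffer-only control mean plus 3 SD of those controls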;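 note: 0% = buffer only wells and 100% = XE-991 inhibitor control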
Numbers without * were called inactive.

O=C(c1ccco1)c1cn(Cc2ccccc2Cl)c2ccccc12 was read as Kir21 block -0.77, KCNQ1 inh 7*, KCNK3 block inactive, KCNK9 block -7.54*, KCNQ1 pot inactive, hERG rescue -5.6, KCNQ1 block val 91.0*, CHO Tl flux 0.384, KCNQ1 APC inh inactive, KCNQ2 inh 102.3%* and KCNQ1 KCNE1 spec 152.5%*.
Nc1ccc2ccc3cccc[n+]3c2c1 was read as Kir21 block -23.1, KCNQ1 inh 24*, KCNK3 block inactive, KCNK9 block inactive, KCNQ1 pot inactive, hERG rescue -43.9, KCNQ1 block val active, CHO Tl flux 0.0075*, KCNQ2 inh inactive and KCNQ1 KCNE1 spec inactive.
Screening CCc1c(C)nc(N)nc1N1N=C1SCCOc1ccccc1 returned Kir21 block 1.33, KCNQ1 inh inactive, KCNK3 block inactive, KCNK9 block inactive, KCNQ1 pot inactive and hERG rescue 8.2*.
`CC(=O)O[C@H]1CC[C@@]2(C)C(=CC(=O)C3C2CC[C@@]2(C)C3C[C@H](OC(C)=O)[C@@H]2OC(C)=O)C1` (some centres undefined) gave KCNK3 block inactive.
CCCCCCn1c(=O)c(C(=O)Nc2cnccn2)c(O)c2ccccc21 was read as Kir21 block 0.74, KCNQ1 inh 9*, KCNK3 block inactive, KCNK9 block inactive, KCNQ1 pot inactive, hERG rescue -12.5, KCNQ1 block val 43.5*, CHO Tl flux 0.499, KCNQ2 inh inactive and KCNQ1 KCNE1 spec inactive.
For Fc1ccc(C(OCCN2CCCC2)c2ccc(F)cc2)cc1 the results were Kir21 block -2.93, KCNQ1 inh inactive, KCNK3 block inactive, KCNK9 block inactive, KCNQ1 pot inactive and hERG rescue -0.8.
CN(C)c1ccc(-[n+]2c(-c3ccccc3)cc(-c3ccccc3)cc2-c2ccccc2)cc1 was read as Kir21 block -15*, KCNQ1 inh 12*, KCNK3 block -9*, KCNK9 block inactive, KCNQ1 pot inactive and hERG rescue -34.9.
For CC(C)CC1(CCc2ccccc2)C(=O)NC(=O)NC1=O the results were KCNK3 block inactive.
Screening CCOc1c(Cl)cc(CNC(C)C(O)c2ccccc2)cc1OC (centres undefined) returned Kir21 block 0.05, KCNQ1 inh inactive, KCNK3 block inactive, KCNK9 block inactive, KCNQ1 pot inactive and hERG rescue -21.4.
Screening CCOC(=O)CC(SP1(=S)OCC2(CC=CCC2)CO1)C(=O)OCC (centres undefined) returned KCNK3 block inactive.
For Cc1cc(C(=O)OCC(=O)Nc2ccccc2F)c(C)n1C1CC1 the results were KCNK3 block inactive.
For CCC(C)c1ccc(N2C(=O)NC(=O)/C(=C/c3cccn3CCOc3ccc(C)cc3)C2=O)cc1 (centres undefined) the results were Kir21 block -0.46, KCNQ1 inh 7*, KCNK3 block inactive, KCNK9 block inactive, KCNQ1 pot inactive and hERG rescue -11.2.
